# Measurements collected from several papers.
# Lines come from different studies, so protocols differ.
# Cell line: HeLa
# Observed: cell growth or viability
Compound,assay,conditions,IC50 [µM]
COc1ccc(NC(=S)N/N=C/c2cccc3cc4ccccc4nc23)cc1,MTT,48 h,14.8
COc1ccc(CNC(=O)Cn2cc(COc3ncnc4[nH]cnc34)nn2)cc1,MTT,,29.6
C=C[C@]1(C)C=C2CC[C@H]3C(C)(C)CCC[C@]3(C)[C@H]2CC1,MTT,75 h,130
CC(=O)O[C@@]12CO[C@@H]1C[C@H](O)[C@@]1(C)C(=O)[C@H](O)C3=C(C)[C@@H](OC(=O)[C@H](O)[C@@H](NC(=O)OC(C)(C)C)c4ccccc4)C[C@@](O)([C@@H](OC(=O)c4ccccc4)[C@H]21)C3(C)C,MTT,48 h,60.7
O=C(Cn1cc(COc2ncnc3[nH]cnc23)nn1)Nc1ccc(O)cc1,MTT,,17.6
CC(C)CCOc1cc(C(=O)C[n+]2cn(Cc3ccccc3)c3ccccc32)c(OCCC(C)C)c2ccccc12,MTT,24 h,14.8
COc1cccc(NC(=S)N/N=C/c2cccc3cc4ccccc4nc23)c1,MTT,48 h,46.8
CNc1cccc(Nc2nc(-c3ccncc3)nc3c2CNCC3)c1,MTT,,> 100
CC(C)CCOc1cc(C[n+]2c(C(C)C)n(CCC(C)C)c3ccccc32)c(OCCC(C)C)c2ccccc12,MTT,24 h,6.8
O=[N+]([O-])c1ccc(NC(=S)N/N=C/c2cccc3cc4ccccc4nc23)cc1,MTT,48 h,7.5
CCCCCCCCOc1cc(C(=O)C[n+]2cn(CCC(C)C)c3ccccc32)c(OCCCCCCCC)c2ccccc12,MTT,24 h,14.3
CC(=O)O[C@H]1C(=O)[C@@]2(C)[C@H]([C@H](OC(=O)c3ccccc3)[C@]3(O)C[C@H](OC(=O)[C@H](O)[C@@H](NC(=O)c4ccccc4)c4ccccc4)C(C)=C1C3(C)C)[C@]1(OC(C)=O)CO[C@@H]1C[C@@H]2O,MTT,48 h,15.8
CCCNC(=S)N/N=C/c1cccc2cc3ccccc3nc12,MTT,48 h,36.2
CCC(=CCc1c(O)cc2c(c1O)C(=O)CC(c1ccc(O)cc1)O2)CC (stereo in doubt),MTT,48 h,19.1
COc1cccc2c1C(=O)c1c(O)c3c(c(O)c1C2=O)C[C@@](O)(C(=O)CO)C[C@@H]3O[C@H]1C[C@H](N)[C@H](O)[C@H](C)O1,MTT,75 h,0.27
CC(C)CCOc1cc(C[n+]2c(CO)n(CCC(C)C)c3ccccc32)c(OCCC(C)C)c2ccccc12,MTT,24 h,11.8
COc1cccc2c1C(=O)c1c(O)c3c(c(O)c1C2=O)C[C@@](O)(C(=O)CO)C[C@@H]3O[C@H]1C[C@H](N)[C@H](O)[C@H](C)O1,MTT,48 h,0.51
Cc1cc2c(cc1C)[n+](Cc1cc(OCCC(C)C)c3ccccc3c1OCCC(C)C)cn2CCC(C)C,MTT,24 h,8.9
[Cl-].[Li+],MTT,,> 10000
O=Cc1cccc(NC(=O)Cn2cc(COc3ncnc4[nH]cnc34)nn2)c1,MTT,,22.1
CCC(=CCc1c(O)cc2c(c1O)C(=O)C[C@@H](c1ccccc1O)O2)CC,MTT,48 h,51.3
CC(C)CCOc1cc(C[n+]2c(-c3ccc(F)cc3)n(CCC(C)C)c3ccccc32)c(OCCC(C)C)c2ccccc12,MTT,24 h,9.4
CN(C)C1CCc2[nH]c3c(C(N)=O)ccc(-c4ccccc4Cl)c3c2C1 (stereo not drawn),,,0.19
COc1cc(C(=O)C[n+]2cn(CCC(C)C)c3ccccc32)c(OC)c2ccccc12,MTT,24 h,17
COc1cccc(-c2cc(NCc3ccc4c(c3)OCO4)nc(N)n2)c1,CCK-8,72 h,0.188
Fc1ccc(NC(=S)N/N=C/c2cccc3cc4ccccc4nc23)cc1,MTT,48 h,18.4
CSc1ccccc1-c1cc(C(N)=O)c2[nH]c3c(c2c1)CC(N)CC3 (stereo not drawn),,,1.46
Cc1cccc(NC(=O)Cn2cc(COc3ncnc4[nH]cnc34)nn2)c1,MTT,,28.6
Cc1n(CCC(C)C)c2ccccc2[n+]1Cc1cc(OCCC(C)C)c2ccccc2c1OCCC(C)C,MTT,24 h,7.6
COc1cccc(Nc2nc(-c3ccncc3)nc3c2CNCC3)c1,MTT,,23.2
